The source of these data is ChEMBL document CHEMBL1140171, “Synthesis and utilization of chiral alpha-methylated alpha-amino acids with a carboxyalkyl side chain in the design of novel Grb2-SH2 peptide inhibitors free of phosphotyrosine” (J Med Chem, 2008).

Experiment [1] has as its target Growth factor receptor-bound protein 2 (Homo sapiens, UniProt P62993). Nature of the experiment: Binding affinity to recombinant Grb2 SH2 domain by surface plasmon resonance analysis. A digest of the protocol: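 Competition SPR: inhibitor mixed with recombinant Grb2 SH2 protein, with equilibrium binding measured to immobilized biotinyl-DDPS-pY-VNVQ (SHC pTyr317 phosphopeptide) on a streptavidin SA chip. Run in pH 7.4 PBS with 0.01% P-20 surfactant. IC50 is the concentration giving half-maximal competition, as the mean of at least two independent experiments with standard deviation.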

The test system of experiment [2] is MDA-MB-453. As to the kind of experiment: Antiproliferative activity against human MDA-MB-453 cells expressing erbB-2 after 4 days by WST-8 assay. In kind it is functional, cell-based. Particulars: MDA-MB-453, 96 h. Summed up:
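MDA-MB-453 cells (erbB-2 overexpressing) seeded at (3-4) × 10^3 cells/well with a range of inhibitor concentrations, incubated 4 days. WST-8 added to 10% final, 2-3 h at 37 °C, absorbance read at 450 nm. IC50 is the concentration giving 50% growth inhibition, taken against untreated DMSO-control absorbance.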
For orientation: Tetrazolium dyes change colour on reduction, which living cells bring about.

pIC50: −log10 of the molar value. Starred links: 1 amine or outer side, 2 acyl side, 3 side chain; linkers in the order of their positions; H or OH if unused. Positions of bridges follow the written chain, without caps; N, C: chain ends. Non-standard residues stand in square brackets, D forms with d. Residues, ends and D or L forms follow the SMILES beside them. *: point of attachment. Cys(CH2CO)(S-oxide,Ss) = O=C([C@H](C[S@+]([O-])CC(=O)[*:3])N[*:1])[*:2]; X1 = O=C(O)CCc1cc(C[C@H](N[*:1])C(=O)[*:2])ccc1O; Tyr(3-NH2) = Nc1cc(C[C@H](N)C(=O)O)ccc1O; X2 = C[C@](CCCC(=O)O)(N[*:1])C(=O)[*:2]; Gla = N[C@@H](CC(C(=O)O)C(=O)O)C(=O)O; Fmoc = O=C(OCC1c2ccccc2-c2ccccc21)*; αMehGlu = C[C@](N)(CCCC(=O)O)C(=O)O; αMeE = C[C@](N)(CCC(=O)O)C(=O)O; Aad = N[C@@H](CCCC(=O)O)C(=O)O; αMeD = C[C@](N)(CC(=O)O)C(=O)O; Ac6c = NC1(C(=O)O)CCCCC1; Ava = NCCCCC(=O)O

Growth factor receptor-bound protein 2, sequence (P62993 whole entry, the tested form may be a part): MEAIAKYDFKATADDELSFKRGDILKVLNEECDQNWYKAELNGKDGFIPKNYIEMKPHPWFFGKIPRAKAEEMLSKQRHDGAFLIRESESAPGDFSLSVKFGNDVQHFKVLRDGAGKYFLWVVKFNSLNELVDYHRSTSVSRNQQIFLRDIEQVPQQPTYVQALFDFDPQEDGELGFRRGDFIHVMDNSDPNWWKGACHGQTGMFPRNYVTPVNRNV

On to `CC(C)C[C@@H]1NC(=O)[C@H](CCCC(=O)O)NC(=O)C[S@@+]([O-])C[C@@H](C(N)=O)NC(=O)CCCCNC(=O)[C@H](CC(N)=O)NC(=O)[C@](C)(CCC(=O)O)NC(=O)[C@H](Cc2ccc(O)cc2)NC1=O`, for which, in experiment [1], the pIC50 was 4.74. As for `CC(C)C[C@@H]1NC(=O)[C@H](CCCC(=O)O)NC(=O)C[S@@+]([O-])C[C@@H](C(N)=O)NC(=O)CCCCNC(=O)[C@H](CC(N)=O)NC(=O)[C@@](C)(CCC(=O)O)NC(=O)[C@H](Cc2ccc(O)cc2)NC1=O`, the pIC50 in experiment [1] was 4.52. On to `C[C@@](CCC(=O)O)(NC(=O)[C@H](Cc1ccc(O)c(CCC(=O)O)c1)NC(=O)OCC1c2ccccc2-c2ccccc21)C(=O)N[C@@H](CC(N)=O)C(N)=O`, for which the pIC50 in experiment [1] is 3.77. On the same count and under the same terms, the same measure for `CC(C)C[C@@H]1NC(=O)[C@H](CCCC(=O)O)NC(=O)CSC[C@@H](C(N)=O)NC(=O)CCCCNC(=O)[C@H](CC(N)=O)NC(=O)[C@@](C)(CCC(=O)O)NC(=O)[C@H](Cc2ccc(O)cc2)NC1=O`: 4.22; for `C[C@@](CCC(=O)O)(NC(=O)[C@@H](N)Cc1ccc(O)c(CCO)c1)C(=O)N[C@@H](CC(N)=O)C(N)=O`: 3.54; for `CC(C)C[C@@H]1NC(=O)[C@H](CCCC(=O)O)NC(=O)CSC[C@@H](C(N)=O)NC(=O)CCCCNC(=O)[C@H](CC(N)=O)NC(=O)[C@](C)(CCC(=O)O)NC(=O)[C@H](Cc2ccc(O)cc2)NC1=O`: 4.15.

Regarding `CC(C)C[C@H](NC(=O)[C@H](CCCC(=O)O)NC(=O)OCC1c2ccccc2-c2ccccc21)C(=O)N[C@@H](Cc1ccc(O)c(N)c1)C(=O)NC1(C(=O)N[C@@H](CC(N)=O)C(N)=O)CCCCC1` (Fmoc-[Aad]L[Tyr(3-NH2)][Ac6c]N-NH2), the pIC50 in experiment [1] is 5.24. `CC(C)C[C@H](NC(=O)[C@H](CCCC(=O)O)NC(=O)OCC1c2ccccc2-c2ccccc21)C(=O)N[C@@H](Cc1ccc(O)c(CCC(=O)O)c1)C(=O)N[C@@](C)(CCC(=O)O)C(=O)N[C@@H](CC(N)=O)C(N)=O` (Fmoc-[Aad]L[X1][αMeE]N-NH2): the pIC50 was 4.85 in experiment [2] and 5.25 in experiment [1]. With `CC(C)C[C@H](NC(=O)[C@H](CC(C(=O)O)C(=O)O)NC(=O)OCC1c2ccccc2-c2ccccc21)C(=O)N[C@@H](Cc1ccc(O)c(N)c1)C(=O)NC1(C(=O)N[C@@H](CC(N)=O)C(N)=O)CCCCC1` (Fmoc-[Gla]L[Tyr(3-NH2)][Ac6c]N-NH2), the pIC50 in experiment [2] is 4.28; in experiment [1], 5.60. For `CC(C)C[C@H](NC(=O)[C@H](CC(C(=O)O)C(=O)O)NC(=O)OCC1c2ccccc2-c2ccccc21)C(=O)N[C@@H](Cc1ccc(O)c(N)c1)C(=O)N[C@@](C)(CCC(=O)O)C(=O)N[C@@H](CC(N)=O)C(N)=O` (Fmoc-[Gla]L[Tyr(3-NH2)][αMeE]N-NH2) the same measures were 4.26 and 5.36. `CC(C)C[C@H](NC(=O)[C@@](C)(CCCC(=O)O)NC(=O)OCC1c2ccccc2-c2ccccc21)C(=O)N[C@@H](Cc1ccc(O)cc1)C(=O)NC1(C(=O)N[C@@H](CC(N)=O)C(N)=O)CCCCC1` (Fmoc-[X2]LY[Ac6c]N-NH2): the pIC50 in experiment [1] is less than 3.00. On the same count and under the same terms, with `CC(C)C[C@H](NC(=O)[C@@](C)(CCCC(=O)O)NC(=O)OCC1c2ccccc2-c2ccccc21)C(=O)N[C@@H](Cc1ccc(O)c(N)c1)C(=O)NC1(C(=O)N[C@@H](CC(N)=O)C(N)=O)CCCCC1` (Fmoc-[X2]L[Tyr(3-NH2)][Ac6c]N-NH2) the figure was 3.15; with `CC(C)C[C@H](NC(=O)[C@](C)(CCCC(=O)O)NC(=O)OCC1c2ccccc2-c2ccccc21)C(=O)N[C@@H](Cc1ccc(O)cc1)C(=O)NC1(C(=O)N[C@@H](CC(N)=O)C(N)=O)CCCCC1` (Fmoc-[αMehGlu]LY[Ac6c]N-NH2), 3.93.

`CC(C)C[C@H](NC(=O)[C@](C)(CCCC(=O)O)NC(=O)OCC1c2ccccc2-c2ccccc21)C(=O)N[C@@H](Cc1ccc(O)c(N)c1)C(=O)NC1(C(=O)N[C@@H](CC(N)=O)C(N)=O)CCCCC1` (Fmoc-[αMehGlu]L[Tyr(3-NH2)][Ac6c]N-NH2): the pIC50 in experiment [2] was 4.54; in experiment [1], 5.41. As for `CC(C)C[C@H](NC(=O)[C@@H](N)CC(C(=O)O)C(=O)O)C(=O)N[C@@H](Cc1ccc(O)c(N)c1)C(=O)N[C@@](C)(CCC(=O)O)C(=O)N[C@@H](CC(N)=O)C(N)=O` (H-[Gla]L[Tyr(3-NH2)][αMeE]N-NH2), in experiment [1], the pIC50 is 4.72. On to `CC(C)C[C@@H]1NC(=O)[C@H](CCCC(=O)O)NC(=O)C[S@@+]([O-])C[C@@H](C(N)=O)NC(=O)CCCCNC(=O)[C@H](CC(N)=O)NC(=O)C2(CCCCC2)NC(=O)[C@H](Cc2ccc(O)cc2)NC1=O` ([Aad]LY[Ac6c]N[Ava][Cys(CH2CO)(S-oxide,Ss)]-NH2; lactam N-7), for which the pIC50 in experiment [1] is 4.11. Regarding `CC(C)C[C@@H]1NC(=O)[C@H](CCCC(=O)O)NC(=O)C[S@@+]([O-])C[C@@H](C(N)=O)NC(=O)CCCCNC(=O)[C@H](CC(N)=O)NC(=O)[C@](C)(CC(=O)O)NC(=O)[C@H](Cc2ccc(O)cc2)NC1=O` ([Aad]LY[αMeD]N[Ava][Cys(CH2CO)(S-oxide,Ss)]-NH2; lactam N-7), the negative logarithm of the IC50 (pIC50) in experiment [1] was 4.52.

As to `CC(C)C[C@@H]1NC(=O)[C@H](CCCC(=O)O)NC(=O)C[S@@+]([O-])C[C@@H](C(N)=O)NC(=O)CCCCNC(=O)[C@H](CC(N)=O)NC(=O)[C@](C)(CCCC(=O)O)NC(=O)[C@H](Cc2ccc(O)cc2)NC1=O` ([Aad]LY[αMehGlu]N[Ava][Cys(CH2CO)(S-oxide,Ss)]-NH2; lactam N-7), the pIC50 in experiment [1] was 4.77.

On to `CC(C)C[C@@H]1NC(=O)[C@H](CCCC(=O)O)NC(=O)C[S@@+]([O-])C[C@@H](C(N)=O)NC(=O)CCCCNC(=O)[C@H](CC(N)=O)NC(=O)[C@](C)(CCC(=O)O)NC(=O)[C@H](Cc2ccc(O)c(N)c2)NC1=O` ([Aad]L[Tyr(3-NH2)][αMeE]N[Ava][Cys(CH2CO)(S-oxide,Ss)]-NH2; lactam N-7), for which the pIC50 in experiment [1] is 5.09.

With `CC(C)C[C@@H]1NC(=O)[C@H](CC(C(=O)O)C(=O)O)NC(=O)C[S@@+]([O-])C[C@@H](C(N)=O)NC(=O)CCCCNC(=O)[C@H](CC(N)=O)NC(=O)[C@](C)(CCCC(=O)O)NC(=O)[C@H](Cc2ccc(O)c(N)c2)NC1=O` ([Gla]L[Tyr(3-NH2)][αMehGlu]N[Ava][Cys(CH2CO)(S-oxide,Ss)]-NH2; lactam N-7), the pIC50 in experiment [2] was 4.92; in experiment [1], 5.94. For `CC(C)C[C@@H]1NC(=O)[C@H](CCCC(=O)O)NC(=O)CSC[C@@H](C(N)=O)NC(=O)CCCCNC(=O)[C@H](CC(N)=O)NC(=O)[C@](C)(CC(=O)O)NC(=O)[C@H](Cc2ccc(O)cc2)NC1=O` ({CH2CO}-[Aad]LY[αMeD]N[Ava]C-NH2; thioether N-7), the pIC50 in experiment [1] is 3.97. On the same count and under the same terms, with `CC(C)C[C@@H]1NC(=O)[C@H](CCCC(=O)O)NC(=O)CSC[C@@H](C(N)=O)NC(=O)CCCCNC(=O)[C@H](CC(N)=O)NC(=O)[C@](C)(CCCC(=O)O)NC(=O)[C@H](Cc2ccc(O)cc2)NC1=O` ({CH2CO}-[Aad]LY[αMehGlu]N[Ava]C-NH2; thioether N-7) the figure was 4.22. In the case of `CC(C)C[C@@H]1NC(=O)[C@H](CCCC(=O)O)NC(=O)CSC[C@@H](C(N)=O)NC(=O)CCCCNC(=O)[C@H](CC(N)=O)NC(=O)[C@](C)(CCC(=O)O)NC(=O)[C@H](Cc2ccc(O)c(N)c2)NC1=O` ({CH2CO}-[Aad]L[Tyr(3-NH2)][αMeE]N[Ava]C-NH2; thioether N-7), the pIC50 in experiment [1] was 4.77.

Regarding `CC(C)C[C@@H]1NC(=O)[C@H](CC(C(=O)O)C(=O)O)NC(=O)CSC[C@@H](C(N)=O)NC(=O)CCCCNC(=O)[C@H](CC(N)=O)NC(=O)[C@](C)(CCCC(=O)O)NC(=O)[C@H](Cc2ccc(O)c(N)c2)NC1=O` ({CH2CO}-[Gla]L[Tyr(3-NH2)][αMehGlu]N[Ava]C-NH2; thioether N-7), in experiment [1], the pIC50 was 5.02.

Broadly, the pIC50 is the IC50 on a negative log10 scale, so that one unit is a factor of ten.
